Published values of several laboratories.
Compare with care: the assays were run in different laboratories.
ADORA1: Adenosine receptor A1 (ADORA1, Homo sapiens, UniProt P30542)
RPS6KB2: Ribosomal protein S6 kinase beta-2 (RPS6KB2, Homo sapiens, UniProt Q9UBS0)
AXL: Tyrosine-protein kinase receptor UFO (AXL, Homo sapiens, UniProt P30530)

| Compound | target | test | test system | conditions | measurement | result |
| --- | --- | --- | --- | --- | --- | --- |
| NC/C(=C\F)COc1cccc(Cn2c(=S)[nH]c(=O)c3[nH]cnc32)c1 | ADORA1 | ligand displacement, radioligand |  | 10 µM | inhibition | < 50% |
| CCCCC(=O)Nc1ccc(-c2ccc3ncn(CCC)c(=O)c3c2)cn1 | Serine/threonine-protein kinase 32A (STK32A, Homo sapiens, UniProt Q8WU08) | binding, competition with immobilised ligand |  | 0.5 µM | remaining binding | 86% |
| Cc1cc(F)cc2c(CCC(=O)N[C@@H]3C(=O)NC[C@H]3O)c(-c3ccc(F)cc3)[nH]c12 | ADORA1 | cell-free assay |  | 10 µM | inhibition | 4% |
| C1=C/COCc2cc(ccc2OCCN2CCCC2)Nc2nccc(n2)-c2cccc(c2)COC/1 | Ephrin type-A receptor 4 (EPHA4, Homo sapiens, UniProt P54764) | binding |  | 0.1 µM | remaining binding | 100% |
| COc1nc(-c2cccc(-c3ccccc3)c2C)ccc1CNCCNC(=O)CCCCCCCCCCC(=O)N1CCN(CCNC(=O)c2cc3c(=O)n4cccc(C)c4nc3n(CCc3cccs3)c2=N)CC1 | Programmed cell death 1 ligand 1 (CD274, Homo sapiens, UniProt Q9NZQ7) | protein level, degrader, western blot | HL-60 | 1 µM | Dmax | 53.9% |
| C#Cc1cc(-c2cc(Nc3nc(N[C@@H](C)c4ccc(F)cn4)ncc3Cl)n[nH]2)ccc1C=O | RAC-gamma serine/threonine-protein kinase (AKT3, Homo sapiens, UniProt Q9Y243) | enzyme activity, inhibitor |  | 0.2 µM | inhibition | 17.4% |
| Cc1cc(O)c(-c2ccc([C@@H](C)CN(C)C)cc2)c2c1[nH]c(=O)c1sccc12 | RPS6KB2 | enzyme activity, inhibitor |  | 0.1 µM | inhibition | -3.41% |
| C#Cc1cnc(Nc2ccc(CO)cc2)nc1Nc1ccccc1C(=O)NC | AXL | enzyme activity, inhibitor |  | 1 µM | remaining activity | 1.65% |
| CC(C)C[C@H](NC(=O)CNC(=O)[C@H](Cc1ccc(O)cc1)NC(=O)[C@H](CO)NC(=O)[C@H](Cc1c[nH]c2ccccc12)NC(=O)[C@H](Cc1c[nH]cn1)NC(=O)[C@@H]1CCC(=O)N1)C(=O)N[C@@H](CCCNC(=N)N)C(=O)N1CCC[C@H]1C(=O)NCC(N)=O | Gonadotropin-releasing hormone receptor (GNRHR, Homo sapiens, UniProt P30968) | inositol phosphate, agonist, TR-FRET | HEK-293T | 1 h | Emax | 100% |
| COc1ccc2oc(-c3ccc4nc(N)oc4c3)c/c(=N\c3ccccc3NC(=O)CCN)c2c1 | RPS6KB2 | binding |  | 1 µM | remaining binding | 93% |
| CS(=O)(=NC#N)c1ccccc1Nc1nc(Nc2ccnc(CO)c2)ncc1Cl (stereo not drawn) | AXL | enzyme activity, inhibitor |  | 1 µM | remaining activity | 14.7% |
| CCN1/C(=C/C(C)=O)Sc2ccc(F)cc21 | ADORA1 | ligand displacement, radioligand |  | 10 µM | inhibition | 2.48% |
